Reference: ChEMBL document CHEMBL3108706, “Design, synthesis, and biological activity of novel dicoumarol glucagon-like peptide 1 conjugates” (J Med Chem, 2013)

Assays:
albumin = albumin (Homo sapiens, UniProt P02768); test: Binding affinity to human serum albumin at 100 ug/mL after 3 hrs relative to control; assay type: ADME; settings: read-out: PB (converted)
How it was run: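 Peptide at 100 μg/mL in PBS (50 μL) was incubated with HSA-conjugated Sepharose resin for 3 h at 25 °C, then centrifuged (1000 rpm, 10 min). Unbound peptide in the supernatant was quantified by micro BCA assay. Nonspecific adsorption was corrected with NHS-inactivated, albumin-free resin.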

[1] = Half life in Sprague-Dawley rat plasma at 1000 ng/mL by LC-MS/MS analysis; assay type: ADME, cell-free
[2] = target: Glucagon-like peptide 1 receptor (Homo sapiens, UniProt P43220); test: Activation of human GLP-1 receptor overexpressed in HEK293 cells assessed as cAMP accumulation after 20 mins by HTRF assay; assay type: functional, cell-based
Glucagon-like peptide 1 receptor, sequence (P43220 whole entry): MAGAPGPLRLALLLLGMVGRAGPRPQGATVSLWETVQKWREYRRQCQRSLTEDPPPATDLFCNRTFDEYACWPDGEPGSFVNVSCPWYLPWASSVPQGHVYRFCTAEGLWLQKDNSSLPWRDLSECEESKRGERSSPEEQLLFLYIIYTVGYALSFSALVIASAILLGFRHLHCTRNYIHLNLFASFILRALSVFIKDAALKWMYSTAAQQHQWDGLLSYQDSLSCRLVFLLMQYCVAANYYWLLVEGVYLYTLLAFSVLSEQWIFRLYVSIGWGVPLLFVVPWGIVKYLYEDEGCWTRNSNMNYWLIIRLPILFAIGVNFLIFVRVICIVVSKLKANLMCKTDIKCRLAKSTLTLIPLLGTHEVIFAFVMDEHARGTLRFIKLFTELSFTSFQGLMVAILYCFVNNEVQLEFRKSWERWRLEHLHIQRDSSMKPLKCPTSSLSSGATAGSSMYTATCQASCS

albumin, sequence (P02768 whole entry): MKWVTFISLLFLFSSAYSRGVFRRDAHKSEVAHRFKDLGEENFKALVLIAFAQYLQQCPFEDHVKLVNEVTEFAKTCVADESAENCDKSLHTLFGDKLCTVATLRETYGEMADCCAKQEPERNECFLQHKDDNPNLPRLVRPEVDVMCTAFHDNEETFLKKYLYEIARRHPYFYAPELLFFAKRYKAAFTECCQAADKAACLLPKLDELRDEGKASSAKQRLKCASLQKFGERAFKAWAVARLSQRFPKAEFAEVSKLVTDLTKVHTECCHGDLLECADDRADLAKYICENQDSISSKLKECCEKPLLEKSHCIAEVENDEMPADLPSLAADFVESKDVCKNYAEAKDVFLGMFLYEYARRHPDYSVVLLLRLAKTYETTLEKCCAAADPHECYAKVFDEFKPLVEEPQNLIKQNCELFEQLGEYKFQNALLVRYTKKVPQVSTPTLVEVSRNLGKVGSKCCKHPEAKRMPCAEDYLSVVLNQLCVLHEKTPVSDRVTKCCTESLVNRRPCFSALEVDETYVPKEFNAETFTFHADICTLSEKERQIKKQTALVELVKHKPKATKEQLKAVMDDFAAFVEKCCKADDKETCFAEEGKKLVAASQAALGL

| SMILES | fraction unbound at 3 h, 100 ug/mL (albumin) | half-life at 1000 ng/mL [1] | EC50 [2] |
| --- | --- | --- | --- |
| CC[C@H](C)[C@H](NC(=O)[C@H](Cc1ccccc1)NC(=O)[C@H](CCC(=O)O)NC(=O)[C@H](CCCCN)NC(=O)[C@H](C)NC(=O)[C@H](C)NC(=O)[C@H](CCC(N)=O)NC(=O)CNC(=O)[C@H](CCC(=O)O)NC(=O)[C@H](CC(C)C)NC(=O)[C@H](Cc1ccc(O)cc1)NC(=O)[C@H](CO)NC(=O)[C@H](CO)NC(=O)[C@@H](NC(=O)[C@H](CC(=O)O)NC(=O)[C@H](CO)NC(=O)[C@@H](NC(=O)[C@H](Cc1ccccc1)NC(=O)[C@@H](NC(=O)CNC(=O)[C@H](CCC(=O)O)NC(=O)CNC(=O)[C@@H](N)Cc1cnc[nH]1)[C@@H](C)O)[C@@H](C)O)C(C)C)C(=O)N[C@@H](C)C(=O)N[C@@H](Cc1c[nH]c2ccccc12)C(=O)N[C@@H](CC(C)C)C(=O)N[C@H](C(=O)N[C@@H](CCCCN)C(=O)NCC(=O)N[C@@H](CCCNC(=N)N)C(N)=O)C(C)C | 0.937 | 0.8 h | – |
| CC[C@H](C)[C@H](NC(=O)[C@H](Cc1ccccc1)NC(=O)[C@H](CCC(=O)O)NC(=O)[C@H](CCCCN)NC(=O)[C@H](C)NC(=O)[C@H](C)NC(=O)[C@H](CCC(N)=O)NC(=O)CNC(=O)[C@H](CCC(=O)O)NC(=O)[C@H](CC(C)C)NC(=O)[C@H](Cc1ccc(O)cc1)NC(=O)[C@H](CO)NC(=O)[C@H](CO)NC(=O)[C@@H](NC(=O)[C@H](CC(=O)O)NC(=O)[C@H](CO)NC(=O)[C@@H](NC(=O)[C@H](Cc1ccccc1)NC(=O)[C@@H](NC(=O)CNC(=O)[C@H](CCC(=O)O)NC(=O)CNC(=O)[C@@H](N)Cc1cnc[nH]1)[C@@H](C)O)[C@@H](C)O)C(C)C)C(=O)N[C@@H](C)C(=O)N[C@@H](Cc1c[nH]c2ccccc12)C(=O)N[C@@H](CC(C)C)C(=O)N[C@H](C(=O)N[C@@H](CSC1CC(=O)N(CCCCCCCCCCCC(=O)Nc2ccc(C(c3c(O)c4ccccc4oc3=O)c3c(O)c4ccccc4oc3=O)cc2)C1=O)C(=O)NCC(=O)N[C@@H](CCCNC(=N)N)C(N)=O)C(C)C (stereo partly specified) | 0.168 | 38.6 h | 18.1 pM |
| CC[C@H](C)[C@H](NC(=O)[C@H](Cc1ccccc1)NC(=O)[C@H](CCC(=O)O)NC(=O)[C@H](CS)NC(=O)[C@H](C)NC(=O)[C@H](C)NC(=O)[C@H](CCC(N)=O)NC(=O)CNC(=O)[C@H](CCC(=O)O)NC(=O)[C@H](CC(C)C)NC(=O)[C@H](Cc1ccc(O)cc1)NC(=O)[C@H](CO)NC(=O)[C@H](CO)NC(=O)[C@@H](NC(=O)[C@H](CC(=O)O)NC(=O)[C@H](CO)NC(=O)[C@@H](NC(=O)[C@H](Cc1ccccc1)NC(=O)[C@@H](NC(=O)CNC(=O)[C@H](CCC(=O)O)NC(=O)CNC(=O)[C@@H](N)Cc1cnc[nH]1)[C@@H](C)O)[C@@H](C)O)C(C)C)C(=O)N[C@@H](C)C(=O)N[C@@H](Cc1c[nH]c2ccccc12)C(=O)N[C@@H](CC(C)C)C(=O)N[C@H](C(=O)N[C@@H](CCCCN)C(=O)NCC(=O)N[C@@H](CCCNC(=N)N)C(N)=O)C(C)C | 0.949 | 0.7 h | 3.2 pM |
| CC[C@H](C)[C@H](NC(=O)[C@H](Cc1ccccc1)NC(=O)[C@H](CCC(=O)O)NC(=O)[C@H](CCCCN)NC(=O)[C@H](C)NC(=O)[C@H](C)NC(=O)[C@H](CCC(N)=O)NC(=O)CNC(=O)[C@H](CCC(=O)O)NC(=O)[C@H](CC(C)C)NC(=O)[C@H](Cc1ccc(O)cc1)NC(=O)[C@H](CO)NC(=O)[C@H](CO)NC(=O)[C@@H](NC(=O)[C@H](CC(=O)O)NC(=O)[C@H](CO)NC(=O)[C@@H](NC(=O)[C@H](Cc1ccccc1)NC(=O)[C@@H](NC(=O)CNC(=O)[C@H](CCC(=O)O)NC(=O)CNC(=O)[C@@H](N)Cc1cnc[nH]1)[C@@H](C)O)[C@@H](C)O)C(C)C)C(=O)N[C@@H](C)C(=O)N[C@@H](Cc1c[nH]c2ccccc12)C(=O)N[C@@H](CC(C)C)C(=O)N[C@H](C(=O)N[C@@H](CSC1CC(=O)N(CCC(=O)Nc2ccc(C(c3c(O)c4ccccc4oc3=O)c3c(O)c4ccccc4oc3=O)cc2)C1=O)C(=O)NCC(=O)N[C@@H](CCCNC(=N)N)C(N)=O)C(C)C (stereo partly specified) | 0.273 | 19.3 h | 6.5 pM |
| CC[C@H](C)[C@H](NC(=O)[C@H](Cc1ccccc1)NC(=O)[C@H](CCC(=O)O)NC(=O)[C@H](CCCCN)NC(=O)[C@H](C)NC(=O)[C@H](C)NC(=O)[C@H](CCC(N)=O)NC(=O)CNC(=O)[C@H](CCC(=O)O)NC(=O)[C@H](CC(C)C)NC(=O)[C@H](Cc1ccc(O)cc1)NC(=O)[C@H](CO)NC(=O)[C@H](CS)NC(=O)[C@@H](NC(=O)[C@H](CC(=O)O)NC(=O)[C@H](CO)NC(=O)[C@@H](NC(=O)[C@H](Cc1ccccc1)NC(=O)[C@@H](NC(=O)CNC(=O)[C@H](CCC(=O)O)NC(=O)CNC(=O)[C@@H](N)Cc1cnc[nH]1)[C@@H](C)O)[C@@H](C)O)C(C)C)C(=O)N[C@@H](C)C(=O)N[C@@H](Cc1c[nH]c2ccccc12)C(=O)N[C@@H](CC(C)C)C(=O)N[C@H](C(=O)N[C@@H](CCCCN)C(=O)NCC(=O)N[C@@H](CCCNC(=N)N)C(N)=O)C(C)C | 0.922 | 1.1 h | 6.4 pM |
| CC[C@H](C)[C@H](NC(=O)[C@H](Cc1ccccc1)NC(=O)[C@H](CCC(=O)O)NC(=O)[C@H](CCCCN)NC(=O)[C@H](C)NC(=O)[C@H](C)NC(=O)[C@H](CCC(N)=O)NC(=O)CNC(=O)[C@H](CCC(=O)O)NC(=O)[C@H](CC(C)C)NC(=O)[C@H](Cc1ccc(O)cc1)NC(=O)[C@H](CO)NC(=O)[C@H](CO)NC(=O)[C@@H](NC(=O)[C@H](CC(=O)O)NC(=O)[C@H](CO)NC(=O)[C@@H](NC(=O)[C@H](Cc1ccccc1)NC(=O)[C@@H](NC(=O)CNC(=O)[C@H](CCC(=O)O)NC(=O)CNC(=O)[C@@H](N)Cc1cnc[nH]1)[C@@H](C)O)[C@@H](C)O)C(C)C)C(=O)N[C@@H](C)C(=O)N[C@@H](Cc1c[nH]c2ccccc12)C(=O)N[C@@H](CC(C)C)C(=O)N[C@H](C(=O)N[C@@H](CS)C(=O)NCC(=O)N[C@@H](CCCNC(=N)N)C(N)=O)C(C)C | 0.939 | 0.6 h | 4.9 pM |

More lines, now with the values ahead:

| fraction unbound at 3 h, 100 ug/mL (albumin) | half-life at 1000 ng/mL [1] | EC50 [2] | SMILES |
| --- | --- | --- | --- |
| 0.248 | 18.6 h | 3.2 pM | CC[C@H](C)[C@H](NC(=O)[C@H](Cc1ccccc1)NC(=O)[C@H](CCC(=O)O)NC(=O)[C@H](CCCCN)NC(=O)[C@H](C)NC(=O)[C@H](C)NC(=O)[C@H](CCC(N)=O)NC(=O)CNC(=O)[C@H](CCC(=O)O)NC(=O)[C@H](CC(C)C)NC(=O)[C@H](Cc1ccc(O)cc1)NC(=O)[C@H](CO)NC(=O)[C@H](CO)NC(=O)[C@@H](NC(=O)[C@H](CC(=O)O)NC(=O)[C@H](CO)NC(=O)[C@@H](NC(=O)[C@H](Cc1ccccc1)NC(=O)[C@@H](NC(=O)CNC(=O)[C@H](CCC(=O)O)NC(=O)CNC(=O)[C@@H](N)Cc1cnc[nH]1)[C@@H](C)O)[C@@H](C)O)C(C)C)C(=O)N[C@@H](C)C(=O)N[C@@H](Cc1c[nH]c2ccccc12)C(=O)N[C@@H](CC(C)C)C(=O)N[C@H](C(=O)N[C@@H](CCCCN)C(=O)NCC(=O)N[C@@H](CCCNC(=N)N)C(=O)N[C@@H](CSC1CC(=O)N(CCCCCC(=O)Nc2ccc(C(c3c(O)c4ccccc4oc3=O)c3c(O)c4ccccc4oc3=O)cc2)C1=O)C(N)=O)C(C)C (stereo partly specified) |
| 0.198 | 22.1 h | 7.3 pM | CC[C@H](C)[C@H](NC(=O)[C@H](Cc1ccccc1)NC(=O)[C@H](CCC(=O)O)NC(=O)[C@H](CCCCN)NC(=O)[C@H](C)NC(=O)[C@H](C)NC(=O)[C@H](CCC(N)=O)NC(=O)CNC(=O)[C@H](CCC(=O)O)NC(=O)[C@H](CC(C)C)NC(=O)[C@H](Cc1ccc(O)cc1)NC(=O)[C@H](CO)NC(=O)[C@H](CO)NC(=O)[C@@H](NC(=O)[C@H](CC(=O)O)NC(=O)[C@H](CO)NC(=O)[C@@H](NC(=O)[C@H](Cc1ccccc1)NC(=O)[C@@H](NC(=O)CNC(=O)[C@H](CCC(=O)O)NC(=O)CNC(=O)[C@@H](N)Cc1cnc[nH]1)[C@@H](C)O)[C@@H](C)O)C(C)C)C(=O)N[C@@H](C)C(=O)N[C@@H](Cc1c[nH]c2ccccc12)C(=O)N[C@@H](CC(C)C)C(=O)N[C@H](C(=O)N[C@@H](CSC1CC(=O)N(CCCCCC(=O)Nc2ccc(C(c3c(O)c4ccccc4oc3=O)c3c(O)c4ccccc4oc3=O)cc2)C1=O)C(=O)NCC(=O)N[C@@H](CCCNC(=N)N)C(N)=O)C(C)C (stereo partly specified) |
| 0.31 | 13.6 h | 26.1 pM | CC[C@H](C)[C@H](NC(=O)[C@H](Cc1ccccc1)NC(=O)[C@H](CCC(=O)O)NC(=O)[C@H](CCCCN)NC(=O)[C@H](C)NC(=O)[C@H](C)NC(=O)[C@H](CCC(N)=O)NC(=O)CNC(=O)[C@H](CCC(=O)O)NC(=O)[C@H](CC(C)C)NC(=O)[C@H](Cc1ccc(O)cc1)NC(=O)[C@H](CO)NC(=O)[C@H](CSC1CC(=O)N(CCC(=O)Nc2ccc(C(c3c(O)c4ccccc4oc3=O)c3c(O)c4ccccc4oc3=O)cc2)C1=O)NC(=O)[C@@H](NC(=O)[C@H](CC(=O)O)NC(=O)[C@H](CO)NC(=O)[C@@H](NC(=O)[C@H](Cc1ccccc1)NC(=O)[C@@H](NC(=O)CNC(=O)[C@H](CCC(=O)O)NC(=O)CNC(=O)[C@@H](N)Cc1cnc[nH]1)[C@@H](C)O)[C@@H](C)O)C(C)C)C(=O)N[C@@H](C)C(=O)N[C@@H](Cc1c[nH]c2ccccc12)C(=O)N[C@@H](CC(C)C)C(=O)N[C@H](C(=O)N[C@@H](CCCCN)C(=O)NCC(=O)N[C@@H](CCCNC(=N)N)C(N)=O)C(C)C (stereo partly specified) |
